Screening results: PubChem, Broad Institute
SR-BI DiI-HDL act: SR-BI HDL lipid transfer activation; CHO ldlA[mSR-BI] cells, DiI-HDL uptake fluorescence, 3 h; 100 = double the neutral-control signal; activation, % at 12.5 µM; 320,000 compounds, 0.096% hits;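 active = mean replicate activation of at least 60% and every replicate at or above 60%; inconclusive = mean or all-replicate condition met, but not both; inactive = mean below 60% and not all replicates reaching 60%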;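 also: 0% = median plate neutral-control signal and 100% = twice that signal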
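Test system: SR-BI-overexpressing, LDLR-lacking CHO cells. Measured by: DiI fluorescence, bottom read. Medium: Ham's F12 with 0.5% BSA, HEPES 25 mM, pH 7.4. Timing: 3 h uptake period with compound, 37 °C.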
SR-BI HDL uptake: mouse SR-BI HDL lipid transfer inhibition; 320,000 compounds, 0.96% hits; inhibition, % at 12.5 µM; ldlA[mSR-BI] CHO cells, DiI-HDL uptake fluorescence, 3 h; AID 488896; Q61009;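 active = mean replicate inhibition of at least 70% and a set share of replicates each scoring 70 or more; inconclusive = meets just one of the two criteria; inactive = fails both criteria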;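 also: 0% = median of neutral control wells and 100% = median of positive control wells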
dFosB activator: activators of mouse delta FosB homodimer. activation, % at 25 µM. purified delta FosB, TAMRA-CDK5 oligo fluorescence polarization; percent of positive-control signal above neutral wells. P13346. 340,000 compounds, 0.99% hits;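 active = mean activation above about 17%, with every replicate also reaching it, limit read from the data, passing the limit was not always enough; inconclusive = only one of the two conditions met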
Target sequence (P13346 whole entry, looked up): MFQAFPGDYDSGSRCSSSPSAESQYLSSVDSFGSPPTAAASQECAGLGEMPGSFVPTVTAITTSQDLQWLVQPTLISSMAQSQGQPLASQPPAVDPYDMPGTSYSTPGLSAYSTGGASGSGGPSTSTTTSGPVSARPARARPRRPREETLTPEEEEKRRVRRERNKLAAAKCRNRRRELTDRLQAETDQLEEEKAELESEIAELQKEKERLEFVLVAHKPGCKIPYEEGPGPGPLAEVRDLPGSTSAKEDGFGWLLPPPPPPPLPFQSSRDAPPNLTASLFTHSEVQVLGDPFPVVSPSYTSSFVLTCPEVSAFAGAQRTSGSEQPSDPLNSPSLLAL
NSD2 HMT inh: blocks human histone methyltransferase NSD2; O96028; NSD2 peptide methylation, AlphaScreen, 120 min; inhibition, % at 12.5 µM; 310,000 compounds, 0.54% hits; AID 743445
DYRK1A inh: blocks rat Dyrk1A kinase activity. ADP-Glo luminescence, NFATc1 peptide. 310,000 compounds, 0.43% hits. Q63470. inhibition, % at 12.5 µM;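 also: plate controls were vehicle with enzyme for no effect and no enzyme for full effect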
CDK5 inh: inhibitors of human CDK5/p35 kinase. Recombinant CDK5/p35, ADP-Glo luminescence, 60 min. inhibition, % at 10 µM. 330,000 compounds, 0.01% hits. AID 488839;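 active = highest replicate inhibition of at least 50% and at least 75% of replicates reaching 50%; inconclusive = only one of the two criteria met; inactive = both criteria failed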;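 also: plate controls were DMSO neutral control for no effect and GW8510 at 10 µM for full effect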
Numbers without * were called inactive; ? = inconclusive; / = no result given. Only some compounds are listed: those with a hit (about 2.5% of all), similar ones and a draw of the others. Rule as the data show it, unless noted: active = inhibition above about 50%; inactive = the rest.

SMILES | SR-BI DiI-HDL act | SR-BI HDL uptake | dFosB activator | NSD2 HMT inh | DYRK1A inh | CDK5 inh
O=C(N/N=C/c1c[nH]c2ccccc12)c1cc(-c2ccc(-c3ccccc3)cc2)n[nH]1 | -94 | 94* | 2 | -2 | -9 | -1
Cc1ccc(NC(=O)CN2C(=O)NC(C)(CC(C)C)C2=O)cc1F (centres undefined) | 14 | -14 | 0 | -1 | 4 | 0
O=C(CNC(=O)c1ccccc1)OCc1nnc(-c2ccc(Cl)cc2)o1 | -8 | 8 | -3 | -1 | -2 | 0
CCOc1cccc(/C=N/NC(=O)c2cc(-c3cccn3C)n[nH]2)c1O | -104 | 104* | -11 | -6 | 1 | -1
COc1ccc([N+](=O)[O-])c(OC)c1C(=O)NC(=O)Nc1nc(C)nc(C)n1 | -18 | 18 | 7 | -2 | 2 | -1
Cc1nc2c(-c3ccc(F)cc3)c(C)nn2c(C)c1CCC(=O)Nc1ccc(F)cc1F | -75 | 75* | 8 | 14 | -3 | -2
Cn1c(=O)c2c(nc3sccn32)n(C)c1=O | 69* | -69 | 0 | 3 | -3 | -7
CCOc1ccc(C(=O)COC(=O)c2cc([N+](=O)[O-])ccc2N2CCOCC2)cc1 | -79 | 79* | -13 | 2 | 1 | 1
COCCN(C(=O)COc1ccc(Cl)cc1)c1nnc(-c2cccnc2)s1 | 8 | -8 | -7 | 0 | 9 | -1
COc1ccc(Nc2cc(Cl)nc(N)n2)cc1 | 67* | -67 | 1 | 0 | -3 | 3
O=C(OCc1ccc(CSc2nnc(-c3cccc4ccccc34)o2)cc1)c1ccc(F)cc1 | / | / | / | -3 | / | /
CCOC(=O)C1CCN(C(=O)COC(=O)CN(C)S(=O)(=O)c2ccc(NC(C)=O)cc2)CC1 | 28 | -28 | 1 | -1 | -1 | 1
CCC(C)(C)C1CCC(NC(=O)c2ccc(S(=O)(=O)N3CCOCC3)cc2)CC1 (centres undefined) | 67* | -67 | -4 | -4 | -4 | -1
CCN(CC)S(=O)(=O)c1ccc(Cl)c(NC(=O)c2ccccc2C)c1 | -64 | 64 | -14 | 2 | -2 | 0
O=C(CCN1C(=O)/C(=C/c2ccc(F)cc2)SC1=S)Nc1cccnc1 | / | / | 19* | / | -3 | 0
O=C(N/N=C/c1c[nH]c2ccccc12)c1cc(-c2ccc3ccccc3c2)n[nH]1 | -73 | 73* | 6 | 0 | -1 | 2
COc1ccc(Oc2c(OC)cc([N+](=O)[O-])c3ncccc23)cc1 | -56 | 56 | -4 | 5 | / | 2
Cc1cc(=O)n2nc(N3CCC(C(=O)NCc4cccc(Br)c4)CC3)sc2n1 | -19 | 19 | -20 | -1 | -4 | 0
COc1cc(/C=C/c2ccc(O)cc2)cc(OC)c1 | -9 | 9 | -5 | / | 6 | 0
CC/C(=N\NC(=O)c1ccc(CN(C)S(=O)(=O)c2ccc(C)cc2)cc1)c1ccc(OC(F)F)cc1 | -80 | 80* | -2 | 2 | -9 | 1
COc1ccc(C(OC(=O)c2ccco2)C(=O)NC2CCCC2)cc1 (centres undefined) | / | / | 0 | -3 | -2 | -1
O=C(CN1CCN(CC(=O)Nc2ccccc2F)CC1)Nc1cccc(F)c1 | -1 | 1 | 6 | / | 11 | 0
O=[N+]([O-])c1ccc(N/N=C/c2ccc(O)c(O)c2O)c(S(=O)(=O)N2CCOCC2)c1 | -108 | 108* | -8 | 29 | 1 | 2
COC(=O)c1c(-c2ccc(OC)cc2)sc2cc3c(cc12)OCO3 | -12 | 12 | 5 | / | 33 | 1
COc1ccc(Nc2nc(N)c([N+](=O)[O-])c(NCc3ccccc3)n2)cc1 | -9 | 9 | 29* | 1 | 0 | -2
Cc1cc(C)cc(NC(=S)N=Nc2c(O)n(C)c3ccc(S(=O)(=O)N4CCOCC4)cc23)c1 | -87 | 87* | 0 | 5 | 2 | 0
CC(OC(=O)c1ccc(Cl)nc1)C(=O)Nc1ccc(S(=O)(=O)N2CCCC2)cc1 (centres undefined) | -29 | 29 | -11 | -4 | -5 | -2
Cn1c(Cc2cccs2)nnc1SCC(=O)Nc1ccc2c(c1)OCO2 | / | / | / | 1 | / | /
